Measurements taken from ChEMBL document CHEMBL3779798, “Novel seleno- and thio-urea derivatives with potent in vitro activities against several cancer cell lines” (Eur J Med Chem, 2016).
Calls of active or inactive are those of the source. No cut-off for these calls is given here.

Experiments:
RKO [1] = test: Anticancer activity against human RKO cells assessed as inhibition of cell growth after 72 hrs by MTT assay; assay type: functional, cell-based
Summary of the method: (§1)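 MTT assay at 3,000 cells/well. Cells treated with DMSO or seven concentrations from 0.5 to 50 µM for 24, 48 or 72 h. MTT added 3 h before the end point; formazan dissolved in DMSO and read at 570 and 630 nm. IC50 is the concentration giving 50% growth inhibition. Media: PANC-1, BxPC3 and 1205Lu in DMEM; DU145 and A549 in RPMI 1640; HT29, HCT116 and RKO in McCoy's 5A, all with 10% FBS and pen/strep, at 37 °C and 5% CO2.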

[2] = Anticancer activity against human PANC1 cells assessed as inhibition of cell growth after 72 hrs by MTT assay; assay type: functional, cell-based; conditions: PANC-1, 72 h; summary of the method: as §1
HCT-116 [3] = test: Potency index, ratio IC50 of 5-FU to IC50 of compound for anticancer activity against human HCT116 cells; assay type: functional
Summary of the method: (§2)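 Colon lines (McCoy's 5A, 10% FBS, penicillin/streptomycin, 37 °C, 5% CO2) seeded at 3,000 cells/well and exposed 24, 48 or 72 h to DMSO or seven concentrations across 0.5–50 µM. MTT added 3 h before end; formazan dissolved in DMSO, absorbance read at 570 and 630 nm. IC50 (50% growth inhibition) from curve fitting; index is the 5-FU IC50 divided by the compound IC50.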

HCT-116 [4] = test: Induction of apoptosis in human HCT116 cells assessed as early apoptotic cells at 5 uM after 24 hrs by caspase3/7 reagent based flow cytometry (reference value: 5.18%); assay type: functional
A549 = test: Anticancer activity against human A549 cells assessed as inhibition of cell growth after 24 hrs by MTT assay; assay type: functional, cell-based; conditions: A549, 24 h; summary of the method: as §1
HCT-116 [5] = test: Induction of apoptosis in human HCT116 cells assessed as late apoptotic cells at 1 uM after 24 hrs by annexin-V staining based flow cytometry analysis (reference value: 1.06%); assay type: functional
HCT-116 [6] = test: Induction of apoptosis in human HCT116 cells assessed as late apoptotic cells at 5 uM after 24 hrs by annexin-V staining based flow cytometry analysis (reference value: 1.06%); assay type: functional
HCT-116 [7] = test: Induction of apoptosis in human HCT116 cells assessed as necrotic cells at 2.5 uM after 24 hrs by caspase3/7 reagent based flow cytometry (reference value: 4.14%); assay type: functional
HCT-116 [8] = test: Induction of apoptosis in human HCT116 cells assessed as early apoptotic cells at 2.5 uM after 24 hrs by caspase3/7 reagent based flow cytometry (reference value: 5.18%); assay type: functional
[9] = Anticancer activity against human HCT116 cells assessed as inhibition of cell growth after 24 hrs by MTT assay; assay type: functional, cell-based; conditions: HCT-116, 24 h; summary of the method: as §1
[10] = Anticancer activity against human HCT116 cells assessed as inhibition of cell growth after 48 hrs by MTT assay; assay type: functional, cell-based; conditions: HCT-116, 48 h; summary of the method: as §1
HT-29 [11] = test: Anticancer activity against human HT-29 cells assessed as inhibition of cell growth after 48 hrs by MTT assay; assay type: functional, cell-based; conditions: HT-29, 48 h; summary of the method: as §1
[12] = Anticancer activity against human 1205 Lu cells assessed as inhibition of cell growth after 48 hrs by MTT assay; assay type: functional, cell-based; summary of the method: as §1
HCT-116 [13] = test: Induction of apoptosis in human HCT116 cells assessed as viable cells at 5 uM after 24 hrs by caspase3/7 reagent based flow cytometry (reference value: 88.4%); assay type: functional; conditions: HCT-116, 24 h, read-out: Activity
HCT-116 [14] = test: Decrease in number of viable cells in human HCT116 cells at 5 uM after 24 hrs by calcein-AM and ethidium homodimer-1 staining based flow cytometry analysis (reference value: 94.9%); assay type: functional
HT-29 [15] = test: Potency index, ratio IC50 of 5-FU to IC50 of compound for anticancer activity against human HT-29 cells; assay type: functional; summary of the method: as §2
HCT-116 [16] = test: Induction of apoptosis in human HCT116 cells assessed as necrotic cells at 5 uM after 24 hrs by caspase3/7 reagent based flow cytometry (reference value: 4.14%); assay type: functional
[17] = Anticancer activity against human PANC1 cells assessed as inhibition of cell growth after 48 hrs by MTT assay; assay type: functional, cell-based; conditions: PANC-1, 48 h; summary of the method: as §1
HCT-116 [18] = test: Decrease in number of viable cells in human HCT116 cells at 2.5 uM after 24 hrs by calcein-AM and ethidium homodimer-1 staining based flow cytometry analysis (reference value: 94.9%); assay type: functional
RKO [19] = test: Anticancer activity against human RKO cells assessed as inhibition of cell growth after 24 hrs by MTT assay; assay type: functional, cell-based; summary of the method: as §1
[20] = Anticancer activity against human DU145 cells assessed as inhibition of cell growth after 24 hrs by MTT assay; assay type: functional, cell-based; conditions: DU-145, 24 h; summary of the method: as §1
HCT-116 [21] = test: Reduction of XIAP level in human HCT116 cells after 24 hrs by western blot analysis; assay type: functional, cell-based
Summary of the method: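 HCT116 cells (6 × 10^5/well) treated with rising concentrations for 24 h. Lysed in RIPA with phosphatase and protease inhibitors and PMSF, cleared at 15,000 g for 10 min. Lysates resolved by SDS-PAGE, transferred to PVDF, probed overnight in the cold with primary antibodies, then peroxidase-linked secondary for 1–4 h at room temperature, detected by ECL; β-actin antibody used.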

HCT-116 [22] = test: Induction of apoptosis in human HCT116 cells assessed as late apoptotic cells at 5 uM after 24 hrs by caspase3/7 reagent based flow cytometry (reference value: 2.28%); assay type: functional
HCT-116 [23] = test: Induction of apoptosis in human HCT116 cells assessed as viable cells at 2.5 uM after 24 hrs by caspase3/7 reagent based flow cytometry (reference value: 88.4%); assay type: functional; conditions: HCT-116, 24 h, read-out: Activity
[24] = Anticancer activity against human 1205 Lu cells assessed as inhibition of cell growth after 24 hrs by MTT assay; assay type: functional, cell-based; summary of the method: as §1
[25] = Anticancer activity against human 1205 Lu cells assessed as inhibition of cell growth after 72 hrs by MTT assay; assay type: functional, cell-based; summary of the method: as §1
[26] = Anticancer activity against human BxPC3 cells assessed as inhibition of cell growth after 72 hrs by MTT assay; assay type: functional, cell-based; conditions: BXPC-3, 72 h; summary of the method: as §1
HCT-116 [27] = test: Decrease in whole PARP level in human HCT116 cells at 0.5 to 5 uM after 24 hrs by western blot analysis; assay type: functional, cell-based
Summary of the method: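 HCT116 cells (6 × 10^5/well) treated for 24 h. Whole-cell lysates made in RIPA buffer with phosphatase and protease inhibitors and PMSF, cleared at 15,000 g, resolved by SDS-PAGE and transferred to PVDF. Blots probed overnight in the cold with primary antibodies, then peroxidase-linked secondaries, and detected by ECL; β-actin antibody used.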

HCT-116 [28] = test: Induction of apoptosis in human HCT116 cells assessed as necrotic cells at 5 uM after 24 hrs by annexin-V staining based flow cytometry analysis (reference value: 0.72%); assay type: functional
HCT-116 [29] = test: Induction of apoptosis in human HCT116 cells assessed as necrotic cells at 1 uM after 24 hrs by annexin-V staining based flow cytometry analysis (reference value: 0.72%); assay type: functional
HCT-116 [30] = test: Induction of apoptosis in human HCT116 cells assessed as viable cells at 2.5 uM after 24 hrs by annexin-V staining based flow cytometry analysis (reference value: 90.38%); assay type: functional; conditions: HCT-116, 24 h, read-out: Activity
HCT-116 [31] = test: Induction of apoptosis in human HCT116 cells assessed as early apoptotic cells at 2.5 uM after 24 hrs by annexin-V staining based flow cytometry analysis (reference value: 7.84%); assay type: functional

Compound: Br.Br.N=C(N)[Se]Cc1nc2ccccc2nc1C[Se]C(=N)N
- IC50 (RKO [1]): 2500 nM
- IC50 [2]: 2000 nM
- Ratio IC50 (HCT-116 [3]): >50
- Activity (HCT-116 [4]): 27.66%
- IC50 (A549): 3000 nM
- Activity (HCT-116 [5]): 2.28%
- Activity (HCT-116 [6]): 35.68%
- Activity (HCT-116 [7]): 2.78%
- Activity (HCT-116 [8]): 6.48%
- IC50 [9]: 2900 nM
- IC50 [10]: 700 nM
- IC50 (HT-29 [11]): 4100 nM
- IC50 [12]: 2800 nM
- viability at 5 µM (HCT-116 [13]): 16.1%
- Activity (HCT-116 [14]): 73.4%
- Ratio IC50 (HT-29 [15]): >50
- Activity (HCT-116 [16]): 5.96%
- IC50 [17]: 2900 nM
- Activity (HCT-116 [18]): 92.2%
- IC50 (RKO [19]): 3800 nM
- IC50 [20]: 2300 nM
- Activity (HCT-116 [21]): Dose-dependent effect
- Activity (HCT-116 [22]): 50.26%
- viability at 2.5 µM (HCT-116 [23]): 85%
- IC50 [24]: 3300 nM
- IC50 [25]: 2200 nM
- IC50 [26]: 2200 nM
- Activity (HCT-116 [27]): Active
- Activity (HCT-116 [28]): 0.68%
- Activity (HCT-116 [29]): 0.2%
- viability at 2.5 µM (HCT-116 [30]): 66.2%
- Activity (HCT-116 [31]): 21.6%
